From ChEMBL document CHEMBL1126822, “7 alpha-Methyl- and 11 beta-ethoxy-substitution of [125I]-16 alpha-iodoestradiol: effect on estrogen receptor-mediated target tissue uptake” (J Med Chem, 1993)

What was measured:
Rattus norvegicus [1] = assay: Tissue uptake (kidneys) of [125I]- after administration of [125I]-labeled compound to immature female rats (n=5) in the absence of 60 microg coinjected estradiol after 1 hour; type: ADME, organism-based, Kidney; conditions: in vivo
Outline: (§1)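 Immature female Fischer rats, 24 days old, 55-60 g, unanesthetized in retention cages, given HPLC-purified 125I-labeled steroid (3 μCi, 111 kBq) via lateral tail vein in 200 μL of 9% ethanol-saline with 1% Tween-80. The blocking group was coinjected with 60 μg unlabeled estradiol and sampled at 1 h. Animals were killed under ether at 0.5-24 h. Tissues were KCl-washed, blotted, weighed and gamma-counted. Results are % ID/g, with variation as small-sample-corrected %CV.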

Rattus norvegicus [2] = assay: Tissue uptake (lungs) of [125I]- after administration of [125I]-labeled compound to immature female rats (n=4) in the absence of 60 microg coinjected estradiol after 2 hours; type: ADME, organism-based; conditions: in vivo; outline: as §1
Rattus norvegicus [3] = assay: Tissue uptake (uterus) of [125I]- after administration of [125I]-labeled compound to immature female rats (n=3) in the presence of 60 microg coinjected estradiol after 1 hour; type: ADME, organism-based; conditions: in vivo
Outline: (§2)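 Immature female Fischer rats, 24 days old, 55-60 g, unanesthetized in retention cages, got HPLC-purified n.c.a. 125I-labeled steroid (3 μCi, 111 kBq) by lateral tail vein. Dose was given in 200 μL saline with 9% ethanol and 1% Tween-80. Deep ether anesthesia, axillary artery cut; tissues KCl-washed, blotted, weighed, gamma-counted as % ID/g; variation as small-sample-corrected %CV.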

Rattus norvegicus [4] = assay: Tissue uptake (muscle) of [125I]- after administration of [125I]-labeled compound to immature female rats (n=4) in the absence of 60 microg coinjected estradiol after 5 hours; type: ADME, organism-based; conditions: in vivo; outline: as §1
Rattus norvegicus [5] = assay: Tissue uptake (liver) of [125I]- after administration of [125I]-labeled compound to immature female rats (n=4) in the absence of 60 microg coinjected estradiol after 5 hours; type: ADME, organism-based; conditions: in vivo; outline: as §1
Rattus norvegicus [6] = assay: Tissue uptake (spleen) of [125I]- after administration of [125I]-labeled compound to immature female rats (n=3) in the presence of 60 microg coinjected estradiol after 1 hour; type: ADME, organism-based; conditions: in vivo; outline: as §2
Rattus norvegicus [7] = assay: Tissue uptake (blood) of [125I]- after administration of [125I]-labeled compound to immature female rats (n=3) in the presence of 60 microg coinjected estradiol after 1 hour; type: ADME, organism-based; conditions: in vivo; outline: as §1
Rattus norvegicus [8] = assay: Tissue uptake (muscle) of [125I]- after administration of [125I]-labeled compound to immature female rats (n=5) in the absence of 60 microg coinjected estradiol after 1 hour; type: ADME, organism-based; conditions: in vivo; outline: as §1
Rattus norvegicus [9] = assay: Tissue uptake (lungs) of [125I]- after administration of [125I]-labeled compound to immature female rats (n=5) in the absence of 60 microg coinjected estradiol after 1 hour; type: ADME, organism-based; conditions: in vivo; outline: as §1
Rattus norvegicus [10] = assay: Tissue uptake (thyroid) of [125I]- after administration of [125I]-labeled compound to immature female rats (n=4) in the absence of 60 microg coinjected estradiol after 2 hours; type: ADME, organism-based, Thyroid gland; conditions: in vivo; outline: as §2
Rattus norvegicus [11] = assay: Tissue uptake (thyroid) of [125I]- after administration of [125I]-labeled compound to immature female rats (n=5) in the absence of 60 microg coinjected estradiol after 1 hour; type: ADME, organism-based, Thyroid gland; conditions: in vivo; outline: as §2
Rattus norvegicus [12] = assay: Tissue uptake (uterus) of [125I]- after administration of [125I]-labeled compound to immature female rats (n=4) in the absence of 60 microg coinjected estradiol after 2 hours; type: ADME, organism-based; conditions: in vivo; outline: as §2
Rattus norvegicus [13] = assay: Tissue uptake (kidneys) of [125I]- after administration of [125I]-labeled compound to immature female rats (n=3) in the presence of 60 microg coinjected estradiol after 1 hour; type: ADME, organism-based, Kidney; conditions: in vivo; outline: as §1
[14] = molecular target: Estrogen receptor (Mus musculus) (UniProt O08537+P19785); assay: Binding affinity at murine estrogen receptor by [3H]estradiol displacement.; type: protein assay
Estrogen receptor (Mus musculus), sequence (O08537 whole entry, looked up): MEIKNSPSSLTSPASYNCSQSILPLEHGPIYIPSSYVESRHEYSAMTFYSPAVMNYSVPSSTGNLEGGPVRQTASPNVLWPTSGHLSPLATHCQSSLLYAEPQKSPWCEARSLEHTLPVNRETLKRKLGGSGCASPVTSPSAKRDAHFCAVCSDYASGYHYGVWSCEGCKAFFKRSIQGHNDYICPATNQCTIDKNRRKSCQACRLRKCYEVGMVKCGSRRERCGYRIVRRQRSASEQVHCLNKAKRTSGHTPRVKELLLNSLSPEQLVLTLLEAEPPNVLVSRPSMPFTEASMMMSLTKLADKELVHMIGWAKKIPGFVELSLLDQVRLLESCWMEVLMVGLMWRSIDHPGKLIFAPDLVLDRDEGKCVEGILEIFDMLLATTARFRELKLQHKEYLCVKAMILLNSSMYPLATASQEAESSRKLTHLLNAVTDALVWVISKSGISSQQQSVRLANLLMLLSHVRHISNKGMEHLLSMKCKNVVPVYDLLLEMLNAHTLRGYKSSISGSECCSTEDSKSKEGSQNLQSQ
Estrogen receptor (Mus musculus), sequence (P19785 whole entry, looked up): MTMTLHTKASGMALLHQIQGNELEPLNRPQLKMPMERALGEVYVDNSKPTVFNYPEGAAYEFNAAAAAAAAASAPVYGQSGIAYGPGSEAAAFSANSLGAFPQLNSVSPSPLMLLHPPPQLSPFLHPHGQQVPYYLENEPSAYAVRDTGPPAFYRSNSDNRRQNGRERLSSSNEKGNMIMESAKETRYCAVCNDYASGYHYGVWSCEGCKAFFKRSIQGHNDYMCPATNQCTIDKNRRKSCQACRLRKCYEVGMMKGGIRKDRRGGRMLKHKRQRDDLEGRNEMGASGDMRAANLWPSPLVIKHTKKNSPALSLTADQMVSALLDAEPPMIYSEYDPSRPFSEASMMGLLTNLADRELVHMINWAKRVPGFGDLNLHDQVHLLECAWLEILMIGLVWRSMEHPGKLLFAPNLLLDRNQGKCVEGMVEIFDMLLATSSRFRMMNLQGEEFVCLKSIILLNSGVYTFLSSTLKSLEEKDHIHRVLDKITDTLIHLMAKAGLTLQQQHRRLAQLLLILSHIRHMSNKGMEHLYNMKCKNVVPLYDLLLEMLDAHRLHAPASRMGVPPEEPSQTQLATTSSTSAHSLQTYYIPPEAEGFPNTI
Outline: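 Competitive binding in murine uterine cytoplasmic extracts, incubated 18 h at 0-4 °C with 20 nM [3H]estradiol, with or without competing steroids from 2 nM to 20 μM. RBA = 100 × ratio of competitor to unlabeled estradiol concentration giving 50% competition of specific [3H]estradiol binding. Mean of three experiments with SD.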

Rattus norvegicus [15] = assay: Tissue uptake (fat) of [125I]- after administration of [125I]-labeled compound to immature female rats (n=5) in the absence of 60 microg coinjected estradiol after 1 hour; type: ADME, organism-based; conditions: in vivo; outline: as §1
Rattus norvegicus [16] = assay: Tissue uptake (liver) of [125I]- after administration of [125I]-labeled compound to immature female rats (n=5) in the absence of 60 microg coinjected estradiol after 1 hour; type: ADME, organism-based; conditions: in vivo; outline: as §1
Rattus norvegicus [17] = assay: Tissue uptake (thyroid) of [125I]- after administration of [125I]-labeled compound to immature female rats (n=3) in the absence of 60 microg coinjected estradiol after 0.5 hours; type: ADME, organism-based, Thyroid gland; conditions: in vivo; outline: as §2
Rattus norvegicus [18] = assay: Tissue uptake (thyroid) of [125I]- after administration of [125I]-labeled compound to immature female rats (n=3) in the presence of 60 microg coinjected estradiol after 1 hour; type: ADME, organism-based, Thyroid gland; conditions: in vivo; outline: as §2
Rattus norvegicus [19] = assay: Tissue uptake (lungs) of [125I]- after administration of [125I]-labeled compound to immature female rats (n=3) in the absence of 60 microg coinjected estradiol after 0.5 hours; type: ADME, organism-based; conditions: in vivo; outline: as §1
Rattus norvegicus [20] = assay: Tissue uptake (fat) of [125I]- after administration of [125I]-labeled compound to immature female rats (n=4) in the absence of 60 microg coinjected estradiol after 2 hours; type: ADME, organism-based; conditions: in vivo; outline: as §1
Rattus norvegicus [21] = assay: Tissue uptake (kidneys) of [125I]- after administration of [125I]-labeled compound to immature female rats (n=3) in the absence of 60 microg coinjected estradiol after 0.5 hours; type: ADME, organism-based, Kidney; conditions: in vivo; outline: as §1
Rattus norvegicus [22] = assay: Tissue uptake (blood) of [125I]- after administration of [125I]-labeled compound to immature female rats (n=4) in the absence of 60 microg coinjected estradiol after 2 hours; type: ADME, organism-based; conditions: in vivo; outline: as §1
Rattus norvegicus [23] = assay: Tissue uptake (kidneys) of [125I]- after administration of [125I]-labeled compound to immature female rats (n=4) in the absence of 60 microg coinjected estradiol after 2 hours; type: ADME, organism-based, Kidney; conditions: in vivo; outline: as §1
Rattus norvegicus [24] = assay: Tissue uptake (blood) of [125I]- after administration of [125I]-labeled compound to immature female rats (n=5) in the absence of 60 microg coinjected estradiol after 1 hour; type: ADME, organism-based; conditions: in vivo; outline: as §1
Rattus norvegicus [25] = assay: Tissue uptake (fat) of [125I]- after administration of [125I]-labeled compound to immature female rats (n=3) in the presence of 60 microg coinjected estradiol after 1 hour; type: ADME, organism-based; conditions: in vivo; outline: as §1
Rattus norvegicus [26] = assay: Tissue uptake (thyroid) of [125I]- after administration of [125I]-labeled compound to immature female rats (n=3) in the absence of 60 microg coinjected estradiol after 24 hours; type: ADME, organism-based, Thyroid gland; conditions: in vivo; outline: as §2
Rattus norvegicus [27] = assay: Tissue uptake (liver) of [125I]- after administration of [125I]-labeled compound to immature female rats (n=3) in the presence of 60 microg coinjected estradiol after 1 hour; type: ADME, organism-based; conditions: in vivo; outline: as §1
Rattus norvegicus [28] = assay: Tissue uptake (lungs) of [125I]- after administration of [125I]-labeled compound to immature female rats (n=3) in the presence of 60 microg coinjected estradiol after 1 hour; type: ADME, organism-based; conditions: in vivo; outline: as §1
Rattus norvegicus [29] = assay: Tissue uptake (blood) of [125I]- after administration of [125I]-labeled compound to immature female rats (n=3) in the absence of 60 microg coinjected estradiol after 0.5 hours; type: ADME, organism-based; conditions: in vivo; outline: as §1
Rattus norvegicus [30] = assay: Tissue uptake (spleen) of [125I]- after administration of [125I]-labeled compound to immature female rats (n=5) in the absence of 60 microg coinjected estradiol after 1 hour; type: ADME, organism-based; conditions: in vivo; outline: as §2

ID/g (Rattus norvegicus [1]) [%]	ID/g (Rattus norvegicus [2]) [%]	ID/g (Rattus norvegicus [3]) [%]	ID/g (Rattus norvegicus [4]) [%]	ID/g (Rattus norvegicus [5]) [%]	ID/g (Rattus norvegicus [6]) [%]	ID/g (Rattus norvegicus [7]) [%]	ID/g (Rattus norvegicus [8]) [%]	ID/g (Rattus norvegicus [9]) [%]	ID/g (Rattus norvegicus [10]) [%]	ID/g (Rattus norvegicus [11]) [%]	ID/g (Rattus norvegicus [12]) [%]	ID/g (Rattus norvegicus [13]) [%]	relative binding affinity (RBA) [14]	ID/g (Rattus norvegicus [15]) [%]	ID/g (Rattus norvegicus [16]) [%]	ID/g (Rattus norvegicus [17]) [%]	ID/g (Rattus norvegicus [18]) [%]	ID/g (Rattus norvegicus [19]) [%]	ID/g (Rattus norvegicus [20]) [%]	SMILES	further results
0.83	0.32	0.34	0.06	0.72	0.43	0.33	0.32	0.54	66.19	45.15	6.35	0.51	55.2	1.79	1.26	40.33	43.5	0.82	1.12	C[C@@H]1Cc2cc(O)ccc2[C@H]2CC[C@]3(C)[C@@H](O)[C@H](I)C[C@H]3[C@H]12	ID/g (Rattus norvegicus [21]): 1.3%; ID/g (Rattus norvegicus [22]): 0.32%; ID/g (Rattus norvegicus [23]): 0.5%; ID/g (Rattus norvegicus [24]): 0.38%; ID/g (Rattus norvegicus [25]): 1.64%; ID/g (Rattus norvegicus [26]): 334.84%; ID/g (Rattus norvegicus [27]): 1.09%; ID/g (Rattus norvegicus [28]): 0.43%; ID/g (Rattus norvegicus [29]): 0.45%; ID/g (Rattus norvegicus [30]): 0.43%
1.83	1.01	0.72	0.35	2.31	1.6	1.09	0.69	1.3	218.87	110.96	13.08	1.61	16.5	1.51	3.48	105.65	156.51	1.72	0.94	CCO[C@H]1C[C@]2(C)[C@@H](O)[C@H](I)C[C@H]2[C@@H]2CCc3cc(O)ccc3[C@H]21	ID/g (Rattus norvegicus [21]): 2.26%; ID/g (Rattus norvegicus [22]): 0.89%; ID/g (Rattus norvegicus [23]): 1.78%; ID/g (Rattus norvegicus [24]): 1.01%; ID/g (Rattus norvegicus [25]): 1.63%; ID/g (Rattus norvegicus [26]): 773.37%; ID/g (Rattus norvegicus [27]): 4.5%; ID/g (Rattus norvegicus [28]): 1.18%; ID/g (Rattus norvegicus [29]): 1.29%; ID/g (Rattus norvegicus [30]): 1.49%
